We go through seven molecules from article PMC7113734 (Antiviral Research, 2016).

The test system of assay [1] is drug-resistant HIV-1 strains. Kind of assay: Antiviral activity against drug-resistant HIV-1 strains in MT-4. Format: cell-based. Particulars: for EC50: MT-4.
The subject of assay [2] is HIV attachment to HeLa-CD4-LTR-β-gal cells. Kind of assay: Attachment inhibition assay. Format: cell-based, HIV-1. To be noted: Human immunodeficiency virus 1, read-out: Attachment inhibition EC50 ± SD.
Assay [3] has as its system drug resistant clinical HIV isolates. Briefly: Antiviral activity against drug-resistant HIV-1 in PBMCs. It is filed as cell-based. To be noted: Human immunodeficiency virus 1, PBMC.
Another assay relates to HIV strain 92US727. Kind of assay: Cell-to-cell virus transmission assay in fresh human PBMCs. It is filed as cell-based, HIV-1. The method, boiled down:
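HIV-infected fresh human PBMCs treated 3 days with six concentrations of test compound. Passaged every 3 days for three passages at fixed compound concentration; 80% of culture volume replaced with fresh compound-containing medium and uninfected cells. Cell-free supernatants collected on sub-culture days for RT activity and extracellular p24 antigen. TCID50 per passage by endpoint dilution.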

The subject of another assay is HIVIIIB. Briefly: Cell-to-cell virus transmission assay in CEM-SS cells. It is filed as cell-based, HIV-1.
Assay [4] concerns HL2/3 cells expressing HIV-1 gp120 and gp41 fusing with HeLa-CD4-LTR-β-gal cells. Kind of assay: Fusion inhibition assay. Format: cell-based. To be noted: read-out: Fusion inhibition EC50 ± SD. The gist of the method: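 HeLa-CD4-LTR-β-Gal cells incubated with test compound for 1 h at 37°C/5% CO2, then co-cultured 48 h with HL2/3 cells. Cells lysed and β-galactosidase expression measured by chemiluminescent Gal-Screen.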

Converted amounts (≈) assume the structure as drawn. Read-outs that look alike come from different tables or passages of the source.

For `Cc1cn([C@H]2C[C@H](N=[N+]=[N-])[C@@H](CO)O2)c(=O)[nH]c1=O` [AZT, reference compound], the EC50 in assay [1] (Human immunodeficiency virus 1, read-out: Mean EC50 ± SD, positive control, AZT- and NNRTI-resistant, RT 4xAZT/L100I) stood at 4 nM; in assay [1] (Human immunodeficiency virus 1, read-out: Mean EC50 ± SD, positive control, AZT- and NNRTI-resistant, RT 4xAZT/Y181C) it was 7 nM; in assay [1] (Human immunodeficiency virus 1, read-out: Mean EC50 ± SD, positive control, Atazanavir-resistant, PR I50L), 1.5 nM; in assay [1] (Human immunodeficiency virus 1, read-out: Mean EC50 ± SD, positive control, Didanosine-resistant, RT L74V) it was 2 nM; in assay [1] (Human immunodeficiency virus 1, read-out: Mean EC50 ± SD, positive control, Enfuviritide-resistant, Env V38A/N126K), 1.5 nM; in assay [1] (Human immunodeficiency virus 1, read-out: Mean EC50 ± SD, positive control, Indinavir-, Ritonavir-resistant, PR I84V) it was 2.5 nM. Further, the EC50 in assay [1] (Human immunodeficiency virus 1, read-out: Mean EC50 ± SD, positive control, Indinavir-, Ritonavir-resistant, PR V82A) worked out at 3.5 nM; in assay [1] (Human immunodeficiency virus 1, read-out: Mean EC50 ± SD, positive control, Indinavir-, Ritonavir-resistant, PR V82F/I84V), 2 nM; in assay [1] (Human immunodeficiency virus 1, read-out: Mean EC50 ± SD, positive control, Lamivudine-resistant, RT M184V) it was 0.55 nM; in assay [1] (Human immunodeficiency virus 1, read-out: Mean EC50 ± SD, positive control, NNRTI-resistant, RT K103N/Y181C) it was 2 nM; in assay [1] (Human immunodeficiency virus 1, read-out: Mean EC50 ± SD, positive control, NNRTI-resistant, RT K103N), 0.9 nM; in assay [1] (Human immunodeficiency virus 1, read-out: Mean EC50 ± SD, positive control, NNRTI-resistant, RT L100I) it was 0.65 nM. In addition, the EC50 in assay [1] (Human immunodeficiency virus 1, read-out: Mean EC50 ± SD, positive control, NNRTI-resistant, RT V106A) was found to be 2 nM; in assay [1] (Human immunodeficiency virus 1, read-out: Mean EC50 ± SD, positive control, NNRTI-resistant, RT V108I), 1.5 nM; in assay [1] (Human immunodeficiency virus 1, read-out: Mean EC50 ± SD, positive control, NNRTI-resistant, RT V179D), 1 nM; in assay [1] (Human immunodeficiency virus 1, read-out: Mean EC50 ± SD, positive control, NNRTI-resistant, RT Y181C), 1 nM; in assay [1] (Human immunodeficiency virus 1, read-out: Mean EC50 ± SD, positive control, NNRTI-resistant, RT Y188C), 1.5 nM; in assay [1] (Human immunodeficiency virus 1, read-out: Mean EC50 ± SD, positive control, Raltegravir-resistant, IN Q148H/G140S), 2 nM. For the same molecule, the EC50 in assay [1] (Human immunodeficiency virus 1, read-out: Mean EC50 ± SD, positive control, Saquinavir-resistant, PR G48V/L90M) was determined as 3.5 nM.
Regarding `COc1cc(-c2ccc(/N=N/c3ccc4c(S(=O)(=O)O)cc(S(=O)(=O)O)c(N)c4c3O)c(OC)c2)ccc1/N=N/c1ccc2c(S(=O)(=O)O)cc(S(=O)(=O)O)c(N)c2c1O` [Chicago sky blue, reference compound], the EC50 in assay [2] was 0.64 µg/mL (≈ 0.707 µM).
Consider `Cc1ccnc2c1NC(=O)c1cccnc1N2C1CC1` [NVP, reference compound], for which the EC50 in assay [1] (Human immunodeficiency virus 1, read-out: Mean EC50 ± SD, positive control, AZT-resistant, RT 4xAZT (D67N/K70R/T215Y/K219Q)) is 35 nM.
In the case of `CC(C)c1nc(CN(C)C(=O)N[C@H](C(=O)N[C@@H](Cc2ccccc2)C[C@H](O)[C@H](Cc2ccccc2)NC(=O)OCc2cncs2)C(C)C)cs1` [RTV, reference compound], the “Mean EC50 ± SD, positive control” value in assay [1] ({}) is reported as “RTV 0.06 ± 0.02 nM”.
For the molecule `Cc1nnc(C(=O)NC(C)(C)c2nc(C(=O)NCc3ccc(F)cc3)c(O)c(=O)n2C)o1` [Raltegravir, reference compound], the EC50 was 2980 ± 540 nM in assay [3] (read-out: PBMC/HIV-1 EC50 ± SD, Multi-drug resistant AD. MDR); 2370 ± 1510 nM in assay [3] (read-out: PBMC/HIV-1 EC50 ± SD, Multi-drug resistant MDR769); 1990 ± 40 nM in assay [3] (read-out: PBMC/HIV-1 EC50 ± SD, NNRTI-resistant A17R); 3540 ± 890 nM in assay [3] (read-out: PBMC/HIV-1 EC50 ± SD, NNRTI-resistant N119); 3870 ± 3250 nM in assay [3] (read-out: PBMC/HIV-1 EC50 ± SD, PI-resistant 144-44); 2970 ± 230 nM in assay [3] (read-out: PBMC/HIV-1 EC50 ± SD, PI-resistant 1002-60). In addition, the EC50 in assay [3] (read-out: PBMC/HIV-1 EC50 ± SD, PI-resistant 1022-48) was 1320 ± 170 nM; in assay [3] (read-out: PBMC/HIV-1 EC50 ± SD, PI-resistant 1026-60), 1770 ± 850 nM; in assay [3] (read-out: PBMC/HIV-1 EC50 ± SD, PI-resistant 1064-52) it was 860 ± 490 nM; in assay [3] (read-out: PBMC/HIV-1 EC50 ± SD, Wild Type 92US727), 10500 ± 12700 nM.
On to `CC(C)(C)NC(=O)[C@@H]1C[C@@H]2CCCC[C@@H]2CN1C[C@@H](O)[C@H](Cc1ccccc1)NC(=O)[C@H](CC(N)=O)NC(=O)c1ccc2ccccc2n1` [Saquinavir, reference compound], for which the RT in the assay on HIV strain 92US727 (Passage 1, 12.5 nM) is given as 281 cpm; with HIV strain 92US727 (Passage 2, 12.5 nM), 1394 cpm; with HIV strain 92US727 (Passage 3, 12.5 nM), 7015 cpm; in the assay on HIVIIIB (Passage 1, 20 nM), 25 cpm; in the assay with HIVIIIB (Passage 2, 20 nM) it was 107 cpm; in the assay with HIVIIIB (Passage 3, 20 nM), 68 cpm. Besides, the TCID50/mL with HIV strain 92US727 (Passage 1, 12.5 nM) was 3.08 × 10^3 TCID50/mL; in the assay on HIV strain 92US727 (Passage 2, 12.5 nM) it was 8.30 × 10^3 TCID50/mL; with HIV strain 92US727 (Passage 3, 12.5 nM) it was 1.09 × 10^5 TCID50/mL; in the assay with HIVIIIB (Passage 1, 20 nM), 0 TCID50/mL; in the assay with HIVIIIB (Passage 2, 20 nM) it was 0 TCID50/mL; in the assay with HIVIIIB (Passage 3, 20 nM), 0 TCID50/mL. Besides, the p24 with HIV strain 92US727 (Passage 1, 12.5 nM) is recorded as 971 pg/mL; in the assay on HIV strain 92US727 (Passage 2, 12.5 nM) it was 3505 pg/mL; with HIV strain 92US727 (Passage 3, 12.5 nM) it was 61,275 pg/mL; with HIVIIIB (Passage 1, 20 nM) it was 794 pg/mL; in the assay on HIVIIIB (Passage 2, 20 nM) it was 1589 pg/mL; in the assay on HIVIIIB (Passage 3, 20 nM), 1085 pg/mL.
Turning to enfuvirtide [reference compound], the EC50 in assay [4] stood at 80 nM.
